Activity calls are given as the source filed them. The rule behind the calls is not given here.
Assays:
Meriones unguiculatus [1] = experiment: Brain penetration in gerbils assessed as inhibition of GR-73632-induced foot tapping at 1 mg/kg, iv; type: functional
Outline: (§1)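 Gerbils receive the test compound by iv injection. Hindlimb thumping (foot tapping) is then elicited by central administration of an NK1 agonist. Inhibition of the thumping is scored as % inhibition at 0 h after 1 mg/kg iv, or at 24 h after 3 mg/kg. Dose titrations at 0 and 24 h give an ID50.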

Substance-P receptor [2] = molecular target: T1, Substance-P receptor (Homo sapiens, UniProt P25103); experiment: Displacement of [125I]L-703606 from human NK1 expressed in CHO cells; type: cell-based
Substance-P receptor [3] = molecular target: T1, Substance-P receptor; experiment: Displacement of [125I]L-703606 from human NK1 expressed in CHO cells in presence of 50% human serum; type: cell-based
Substance-P receptor [4] = molecular target: T1, Substance-P receptor; experiment: Displacement of [125I]L-703606 from human NK1 expressed in CHO cells at 0.1 uM; type: cell-based
Meriones unguiculatus [5] = experiment: Brain penetration in gerbils assessed as inhibition of GR-73632-induced foot tapping at 3 mg/kg, iv after 24 hrs; type: functional; outline: as §1
Substance-P receptor [6] = molecular target: T1, Substance-P receptor; experiment: Displacement of [125I]L-703606 from human NK1 expressed in CHO cells in presence of 50% human serum at 0.1 uM; type: cell-based
Meriones unguiculatus [7] = species: Meriones unguiculatus; experiment: Brain penetration in gerbils assessed as inhibition of GR-73632-induced foot tapping; type: functional; settings: read-out: ID50 (the source's name); outline: as §1

T1 sequence (P25103 whole entry): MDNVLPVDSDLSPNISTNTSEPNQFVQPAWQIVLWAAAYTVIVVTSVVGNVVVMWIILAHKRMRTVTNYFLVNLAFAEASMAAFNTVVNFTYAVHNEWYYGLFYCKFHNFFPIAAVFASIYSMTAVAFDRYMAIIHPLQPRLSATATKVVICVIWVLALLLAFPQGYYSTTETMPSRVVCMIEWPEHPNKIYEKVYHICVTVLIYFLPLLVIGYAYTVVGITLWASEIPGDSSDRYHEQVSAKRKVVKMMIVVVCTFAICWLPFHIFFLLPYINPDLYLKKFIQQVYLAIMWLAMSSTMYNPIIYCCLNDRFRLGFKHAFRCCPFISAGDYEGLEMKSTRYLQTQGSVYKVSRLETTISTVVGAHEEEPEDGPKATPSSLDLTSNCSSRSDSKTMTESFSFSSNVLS

IC50 (Substance-P receptor [2])	Activity (Substance-P receptor [3])	SMILES	also measured
0.88 nM	32 nM	C[C@@H](O[C@H]1CN2C(=O)N(C)C[C@H]2[C@@H]1c1ccc(F)cc1)c1cc(C(F)(F)F)cc(C(F)(F)F)c1	Activity (Meriones unguiculatus [1]): inactive
–	–	C[C@H](O[C@H]1[C@H](c2ccccc2)CN(C(=O)OC(C)(C)C)[C@H]1CO)c1cc(C(F)(F)F)cc(C(F)(F)F)c1	Activity (Substance-P receptor [4]): 13%
–	–	C[C@H](O[C@@H]1[C@@H](c2ccccc2)CN(C(=O)OC(C)(C)C)[C@H]1CO)c1cc(C(F)(F)F)cc(C(F)(F)F)c1	Activity (Substance-P receptor [4]): 26%
2.7 nM	inactive	C[C@@H](O[C@H]1CN2C(=O)N(Cc3ccccc3)C[C@H]2[C@@H]1c1ccc(F)cc1)c1cc(C(F)(F)F)cc(C(F)(F)F)c1	Activity (Meriones unguiculatus [1]): inactive
4.4 nM	–	C[C@@H](O[C@H]1[C@H](c2ccc(F)cc2)CN(C(=O)OC(C)(C)C)[C@H]1CO)c1cc(C(F)(F)F)cc(C(F)(F)F)c1	–
–	–	C[C@H](O[C@H]1CN(C(=O)OC(C)(C)C)[C@@H](CO)[C@@H]1c1ccccc1)c1cc(C(F)(F)F)cc(C(F)(F)F)c1	Activity (Substance-P receptor [4]): 26%
–	–	C[C@H](O[C@@H]1[C@@H](c2ccc(F)cc2)CN(C(=O)OC(C)(C)C)[C@H]1CO)c1cc(C(F)(F)F)cc(C(F)(F)F)c1	Activity (Substance-P receptor [4]): 41%
0.27 nM	37 nM	C[C@@H](O[C@H]1CN2C(=O)OC[C@@H]2[C@@H]1c1ccccc1)c1cc(C(F)(F)F)cc(C(F)(F)F)c1	inhibition in vivo at 1 mg/kg (Meriones unguiculatus [1]): 2.5%
1.2 nM	–	C[C@@H](O[C@@H]1[C@@H](c2ccc(F)cc2)CN(C(=O)OC(C)(C)C)[C@H]1CO)c1cc(C(F)(F)F)cc(C(F)(F)F)c1	–
3.6 nM	–	C[C@@H](O[C@@H]1[C@@H](c2ccccc2)CN(C(=O)OC(C)(C)C)[C@H]1CO)c1cc(C(F)(F)F)cc(C(F)(F)F)c1	–
0.33 nM	57 nM	C[C@@H](O[C@@H]1[C@@H](c2ccc(F)cc2)CN2C(=O)OC[C@@H]12)c1cc(C(F)(F)F)cc(C(F)(F)F)c1	Activity (Meriones unguiculatus [1]): inactive
0.06 nM	2 nM	C[C@@H](O[C@H]1CN2C(=O)NC[C@H]2[C@@H]1c1ccc(F)cc1)c1cc(C(F)(F)F)cc(C(F)(F)F)c1	inhibition in vivo at 1 mg/kg (Meriones unguiculatus [1]): 100%; inhibition in vivo at 3 mg/kg (Meriones unguiculatus [5]): 8%
1 nM	inactive	C[C@@H](O[C@@H]1[C@@H](c2ccc(F)cc2)CN2C(=O)OC[C@H]12)c1cc(C(F)(F)F)cc(C(F)(F)F)c1	Activity (Meriones unguiculatus [1]): inactive
7.8 nM	–	C[C@@H](O[C@H]1[C@H](c2ccccc2)CN(C(=O)OC(C)(C)C)[C@H]1CO)c1cc(C(F)(F)F)cc(C(F)(F)F)c1	–
0.28 nM	–	C[C@@H](O[C@H]1CN(C(=O)OC(C)(C)C)[C@@H](CO)[C@@H]1c1ccc(F)cc1)c1cc(C(F)(F)F)cc(C(F)(F)F)c1	inhibition in vivo at 1 mg/kg (Meriones unguiculatus [1]): 16%; inhibition in vivo at 3 mg/kg (Meriones unguiculatus [5]): 0%
–	–	C[C@H](O[C@H]1CN(C(=O)OC(C)(C)C)[C@@H](CO)[C@@H]1c1ccc(F)cc1)c1cc(C(F)(F)F)cc(C(F)(F)F)c1	Activity (Substance-P receptor [4]): 92%
0.14 nM	37 nM	C[C@@H](O[C@H]1CN2C(=O)OC[C@@H]2[C@@H]1c1ccc(F)cc1)c1cc(C(F)(F)F)cc(C(F)(F)F)c1	inhibition in vivo at 1 mg/kg (Meriones unguiculatus [1]): 49%; inhibition in vivo at 3 mg/kg (Meriones unguiculatus [5]): 0%
–	–	C[C@H](O[C@H]1[C@H](c2ccc(F)cc2)CN(C(=O)OC(C)(C)C)[C@H]1CO)c1cc(C(F)(F)F)cc(C(F)(F)F)c1	Activity (Substance-P receptor [4]): 39%
0.63 nM	–	C[C@@H](O[C@H]1CN(C(=O)OC(C)(C)C)[C@@H](CO)[C@@H]1c1ccccc1)c1cc(C(F)(F)F)cc(C(F)(F)F)c1	–
1.5 nM	–	C[C@@H](O[C@@H]1[C@@H](c2ccccc2)CN2C(=O)OC[C@H]12)c1cc(C(F)(F)F)cc(C(F)(F)F)c1	Activity (Meriones unguiculatus [1]): inactive; Activity (Substance-P receptor [6]): 31%
1.3 nM	–	C[C@@H](O[C@@H]1[C@@H](c2ccccc2)CN2C(=O)OC[C@@H]12)c1cc(C(F)(F)F)cc(C(F)(F)F)c1	Activity (Meriones unguiculatus [1]): inactive; Activity (Substance-P receptor [6]): 25%
0.06 nM	2.2 nM	C[C@@H](O[C@H]1CN2C(=O)CC[C@H]2[C@@H]1c1ccc(F)cc1)c1cc(C(F)(F)F)cc(C(F)(F)F)c1	inhibition in vivo at 1 mg/kg (Meriones unguiculatus [1]): 100%; ED50 (Meriones unguiculatus [7]): 0.03 mg/kg; inhibition in vivo at 3 mg/kg (Meriones unguiculatus [5]): 100%
